# Test results from ChEMBL document CHEMBL1125217, “2-Pyridinone derivatives: a new class of nonnucleoside, HIV-1-specific reverse transcriptase inhibitors” (J Med Chem, 1991).
# pIC50: −log10 of the molar value.
# Test system: H9
# Assay: Concentration which inhibited >95% spread of HIV-1 strain IIIb infection in susceptible H-9 cell culture
# Assay type: functional
# Conditions: Homo sapiens, read-out: CIC95
# Procedure, shortened: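 H9 human T-lymphoid cells in RPMI 1640 with 10% heat-inactivated FBS were pre-incubated one day with serial 2-fold inhibitor dilutions, then infected with HIV-1 IIIb at low multiplicity (<0.001). Inhibitor was kept present for 13-14 days. Spread was measured by p24 core antigen ELISA of supernatants. CIC95 is the concentration blocking >95% of spread.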
row,Compound,IC95
1,CCc1cc(NCc2nc3c(Cl)ccc(Cl)c3o2)c(O)nc1C [L-697661],100 nM
2,CCc1cc(CCc2nc3ccccc3o2)c(O)nc1C,200 nM
3,CCc1cc(CCN2C(=O)c3ccccc3C2=O)c(O)nc1C,40000 nM
4,CCc1cc(NCc2nc3c(C)ccc(C)c3o2)c(O)nc1C,150 nM

# Test system: MT4
# Assay: Concentration which inhibited >95% spread of HIV-1 strain IIIb infection in susceptible MT-4 cell culture
# Assay type: functional
# Conditions: Homo sapiens, read-out: CIC95
# Procedure, shortened: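 MT-4 human T-lymphoid cells in RPMI 1640 with 10% heat-inactivated FBS were infected en masse with HIV-1 IIIb (multiplicity 0.01) for 24 h. They were then washed and plated with serial 2-fold inhibitor dilutions for 3 more days. Spread was measured by p24 core antigen ELISA. CIC95 is the concentration blocking >95% of spread.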
row,Compound,IC95
1,CCc1cc(NCc2nc3c(Cl)ccc(Cl)c3o2)c(O)nc1C [L-697661],50 nM
2,CCc1cc(CCc2nc3ccccc3o2)c(O)nc1C,100 nM
3,Cc1ccnc2c1NC(=O)c1cccnc1N2C1CC1 [NEVIRAPINE],100 nM
4,CCc1cc(NCc2nc3c(C)ccc(C)c3o2)c(O)nc1C,50 nM
5,CC(C)=CCN1Cc2cccc3[nH]c(=S)n(c23)C[C@@H]1C,200 nM
6,CCc1cc(CCc2nc3c(Cl)ccc(Cl)c3o2)c(O)nc1C,100 nM

# Target: Human immunodeficiency virus type 1 reverse transcriptase (Human immunodeficiency virus 1, UniProt Q72547)
# Assay: Inhibitory activity against HIV-1 reverse transcriptase (RT)
# Conditions: not given
row,Compound,pIC50
1,CCc1cc(CCc2nc3c(C)ccc(C)c3o2)c(=O)[nH]c1C,7.64
2,CCc1cc(NCc2nc3ccccc3s2)c(O)nc1C,6.46
3,CCc1cc(NCc2nc3c(C)cccc3o2)c(O)nc1C,6.90
4,CCc1cc(NCc2nc3c(Cl)ccc(Cl)c3o2)c(O)nc1C [L-697661],7.72
5,CCc1cc(NCc2nc3ccccc3o2)c(O)nc1C,6.68
6,CCc1cc(CCc2nc3ccccc3o2)c(O)nc1C,7.66
7,CCc1cc(NCc2nc3cccc(C)c3o2)c(O)nc1C,7.26
8,CCc1cc(CCc2cc3ccccc3o2)c(O)nc1C,7.11
9,CCc1cc(CCN2C(=O)c3ccccc3C2=O)c(O)nc1C,5.43
10,CCc1cc(NCc2cc3ccccc3o2)c(O)nc1C,6.63
11,CCc1cc(NCc2ccc3ccccc3c2)c(=O)[nH]c1C,6.36
12,CCc1cc(NCc2nc3c(C)ccc(C)c3o2)c(O)nc1C,7.70
13,CCc1cc(NCc2nc3ccccc3[nH]2)c(O)nc1C,5.19
14,CCc1cc(CCc2nc3ccccc3s2)c(O)nc1C,6.43
15,CCc1cc(CCc2nc3c(Cl)ccc(Cl)c3o2)c(O)nc1C,8.02
